Assay outcomes from PubChem BioAssay.
An excerpt weighted towards active compounds, which were near 5.6% of everything screened.
aDG glyco up: alpha-DG glycosylation activation; Pro5-aDG cells, alpha-DG glycosylation AlphaScreen (IIH6); 0% Pro5, 100% B10-LARGE cell signal; hit rate 0.22% among 360,000; activation, % at 10 µM; AID 624168;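 active means activation of at least 8% versus controls, or a plate z-score of at least 8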;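 further: Pro5 are CHO cells carrying HIG-tagged alpha-DG that lacks glycosylation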
UPR CHOP act: activators of apoptotic arm of unfolded protein response (CHOP); CHO-CHOP luciferase reporter, UPR activation, luminescence; percent of tunicamycin response over DMSO baseline; hit rate 0.34% among 330,000; activation, % at 10 µM;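 active means at 10 µM dose, activation of 40% or more, normalized to positive control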;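 further: 100% = tunicamycin at 10 µg/mL and 0% = DMSO alone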
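measured by = luciferase luminescence | assay system = CHO-CHOP cells, stable luciferase reporter of PERK-eIF2a-CHOP signalling | amount = 500 reporter cells seeded per well | timing = 6 h compound exposure at 37 °C after overnight seeding | controls = positive tunicamycin 10 µg/mL, negative DMSO alone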
MPTP inh: blocks calcium-induced mitochondrial swelling; isolated mouse mitochondria, Ca2+ swelling absorbance, 30 min; inhibition, % at 10 µM; hit rate 1.4% among 360,000;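 active means inhibition of 50% or more, scaled per plate between neutral and stimulator controls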;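 further: 0% = DMSO wells given calcium and 100% = 1 mM EGTA wells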
UPR XBP1 act: activators of adaptive arm of unfolded protein response (XBP1); AID 463104; activation, % at 20 µM; hit rate 0.33% among 330,000; CHO-XBP1 luciferase reporter, IRE1-XBP1 UPR activation, luminescence; percent of tunicamycin response, DMSO as zero;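 active means versus positive control, 20 µM dose yields 30% or more activation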;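 further: 100% = tunicamycin at 10 µg/mL and 0% = DMSO only wells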
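Material – CHO cell line with stable XBP1 luciferase reporter · Buffer or medium – F12 plus 10% FBS · Compound – single point, 20 µM final compound, 1% DMSO · Schedule – 16-18 h cell attachment at 37 °C, then 6 h compound exposure · Signal – Steady-Glo luminescence read · Benchmarks – high control tunicamycin 10 µg/mL final, low control DMSO vehicle only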
CHOP inhibitor: CHOP inhibition in unfolded protein response; CHO-K1 CHOP-promoter luciferase, tunicamycin-induced, 15-18 h; inhibition, % at 10 µM; hit rate 3.8% among 220,000; AID 2732;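 active means compounds that reduced the stress-induced luciferase reporter signal by more than about 70% of percent inhibition, limit read from the data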;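 further: 0% = tunicamycin plus vehicle and 100% = wells without tunicamycin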
GRIN3A LBD mod: modulates the human NR3A ligand-binding domain; NR3A LBD differential scanning fluorimetry, Tm shift; 0% = protein alone, 100% = glycine-bound protein; Tm shift relative to glycine control, % at 25 µM; hit rate 2.5% among 340,000;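 active means melting temperature shift of at least 10% of the positive control shift, at one fixed dose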
Rh123 counter: Rhodamine 123 counter-screen of mitochondrial pore hits; shares compounds with MPTP inh; isolated mitochondria, membrane potential, Rhodamine 123 fluorescence; inhibition, % at 10 µM; hit rate 78% among 5,000; AID 624504; in the data active means inhibition above about 22%;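 further: 0% = DMSO vehicle and 100% = positive control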
MPTP abs DR: MPTP inhibition, dose response swelling confirmation; shares compounds with MPTP inh; isolated mitochondria swelling, absorbance; IC50, µM; hit rate 58% among 780; AID 651561; in the data active means IC50 below about 20 µM
MPTP cs DR: MPTP inhibitor counter-screen activity, dose response | isolated mitochondria counterscreen, fluorescence read-out | shares compounds with MPTP inh | hit rate 49% among 780 | IC50, µM; in the data active means IC50 below about 80 µM
Numbers without * were called inactive; i = inactive; . = no result given.

SMILES | aDG glyco up | UPR CHOP act | MPTP inh | UPR XBP1 act | CHOP inhibitor | GRIN3A LBD mod | Rh123 counter | others
O=C(NCCN1CCN(c2ccc([N+](=O)[O-])cc2)CC1)NCc1ccccc1 | 0 | -2 | 65* | -5 | . | -3 | 76*
CCOP(=O)(OCC)C(NC(=O)Nc1ccc(Cl)c(Cl)c1)c1ccccc1 (stereo unspecified) | 0 | 0 | 60* | -3 | 20 | -3 | 56*
Cc1ccccc1OCCSCc1nc2ccccc2[nH]1 | 1 | 1 | 79* | 0 | 27 | 2 | 67*
O=C(Cc1ccc(Br)cc1)Nc1ncc([N+](=O)[O-])s1 | 0 | 4 | 74* | 2 | 47 | 4 | 82*
CCOc1ccccc1-c1cc(-c2ccc(OC)cc2)nc2c1c(=O)n(C)c(=O)n2C | 0 | 2 | 83* | 19 | . | 0 | 6 | MPTP abs DR=>100;MPTP cs DR=>80
Cc1ccc(Oc2ccc(OCC(=O)Nc3ccncc3)cc2)cc1 | 0 | -1 | 108* | -6 | . | . | 103*
COc1cc(C)c2c(c1OC)C(=O)CC2 | 0 | . | 0 | . | . | 1 | .
Cc1ccc(NC(=O)CCN2C(=O)NC3(CCCC3)C2=O)cc1S(=O)(=O)N1CCOCC1 | 0 | -1 | 0 | -3 | . | -3 | .
Fc1ccc2c(c1)C(c1ccc(N3CCOCC3)cc1)=NNC(c1cccs1)=N2 | 0 | 0 | 5 | 0 | 6 | -12 | .
O=C(/C=C/c1ccc(Cl)cc1Cl)NCCSCc1ccccc1 | 0 | -1 | 92* | -2 | 35 | -4 | 82*
COc1ccccc1C(=O)COC(=O)c1cc(=O)[nH]c2ccccc12 | 0 | 5 | -1 | 1 | . | 0 | .
Cc1ccc2nc(SC(C)C(=O)Nc3cccc([N+](=O)[O-])c3)[nH]c2c1 (stereo unspecified) | 1 | 1 | 59* | 0 | 48 | 0 | 85*
O=C(N/N=C/c1ccc(Cl)c([N+](=O)[O-])c1)c1cc(-c2ccccc2)nc2ccccc12 | -1 | 12 | 68* | 3 | -11 | 8 | 75*
Cc1ccc(NS(=O)(=O)c2cccc(C(=O)Nc3cccnc3)c2)c(C)c1 | 0 | -1 | 2 | -4 | . | -5 | .
Cc1cccnc1NS(=O)(=O)c1cccc([N+](=O)[O-])c1 | 0 | 0 | 0 | -2 | 18 | -2 | .
Cc1ccc(C2=C(O)C(=O)C(c3ccc(C)cc3)=C(O)C2=O)cc1 | 0 | . | 56* | . | . | -5 | -44 | MPTP abs DR=14*;MPTP cs DR=<2.5*
CCOc1cc(/C=N/NC(=O)CCc2n[nH]c(=O)[nH]c2=O)ccc1O | 0 | 2 | 0 | 1 | -5 | -1 | .
Cc1ccc(NC(=O)C(C)c2cccc(C(=O)c3ccccc3)c2)cc1O (stereo unspecified) | 3 | -2 | 96* | -1 | 65 | -2 | 84*
COc1ccc2cc3cc(C(=O)NCCc4ccc(OC)c(OC)c4)oc3nc2c1 | 0 | -1 | -2 | 3 | 10 | -12 | .
CCOc1ccc(NC(=S)c2ccncc2)cc1 | 2 | 5 | 56* | 0 | 16 | 1 | 8 | MPTP abs DR=19*;MPTP cs DR=31*
CC(C)(C)c1ccc(C(=O)N/N=C/c2cccc(Cl)c2)cc1 | 0 | 5 | 81* | 2 | -20 | -7 | 84*
Cc1cccc(C)c1NC(=O)C1(C)CN(S(C)(=O)=O)CC(=O)N1CCc1ccccc1F (stereo unspecified) | 0 | . | -1 | . | . | . | .
CCCCNC(=O)c1nc(C2CCN(S(=O)(=O)c3cccc(C(F)(F)F)c3)CC2)oc1-c1cccc(C(F)(F)F)c1 | 0 | . | 2 | . | . | . | .
Cc1ccc(CN2C(=O)N/C(=C\c3ccc(-c4ccc(C(=O)O)cc4C)o3)C2=O)cc1 | 0 | -1 | 10 | 0 | 26 | 0 | .
NS(=O)(=O)c1ccc(N2N=C(c3ccccc3)CC2c2ccccc2Cl)cc1 (stereo unspecified) | 0 | 3 | -1 | 1 | . | -16 | .
SMILES | aDG glyco up | UPR CHOP act | MPTP inh | UPR XBP1 act | CHOP inhibitor | GRIN3A LBD mod | Rh123 counter | others
O=C(CSc1nnc(-c2ccccc2)c(-c2ccccc2)n1)NC1CCS(=O)(=O)C1 (stereo unspecified) | 0 | 1 | -2 | -2 | 0 | 1 | .
COc1ccccc1OC(=O)Nc1ccc(Cl)cc1 | 0 | 3 | 58* | -6 | . | 10 | 75*
Cc1cc(Nc2ccccc2Cl)nc(-c2ccccc2O)n1 | 0 | -1 | 1 | -6 | . | 1 | .
CC(NC(=S)NC1CCCCC1)c1ccc(C(C)(C)C)cc1 (stereo unspecified) | 2 | 5 | 53* | -3 | . | 4 | 106*
O=C(NCc1nc(-c2ccc(C(F)(F)F)cc2)no1)Nc1ccc(F)cc1F | 0 | 3 | 54* | 2 | 69 | 1 | 69*
Cc1ccc(S(=O)(=O)N(C)C)cc1NC(=S)NC(=O)C12CC3CC(CC(C3)C1)C2 | 2 | 39 | 60* | 2 | 49 | 1 | 35*
CC(C)N1C(=O)S/C(=C/c2ccc(Sc3nc4ccccc4[nH]3)o2)C1=O | 4 | 7 | 100* | -1 | 70* | -8 | 88*
COc1ccc(C(CNC(=O)c2oc3ccc(Br)cc3c2C)N2CCCCC2)cc1 (stereo unspecified) | 0 | 1 | 86* | 2 | 78* | 1 | -11 | MPTP abs DR=16*;MPTP cs DR=>80
CN(CC(=O)NCCCc1ccccc1)S(=O)(=O)c1ccc(Br)cc1 | 0 | -2 | 1 | -5 | . | -1 | .
O=C(O)CCc1nc(-c2ccccc2)no1 | 0 | -1 | 2 | 2 | 10 | -1 | .
CC(Sc1ncnc2sc(-c3ccccc3)cc12)C(=O)NCC1CCCO1 (stereo unspecified) | 0 | -1 | -3 | -2 | . | -2 | .
O=C1C(=Cc2ccccn2)CCc2ccccc21 | 1 | . | 0 | . | . | . | .
Cc1nc(N2CCC(C)CC2)c2c(C)c(C(=O)Nc3ccc(C(F)(F)F)cc3)sc2n1 | 1 | -2 | 88* | 1 | 52 | 13* | 38*
Cc1nn(CCc2nn[nH]n2)c2nc(-c3ccc(C4CCCCC4)cc3)cc(C(F)(F)F)c12 | 0 | 3 | 59* | 7 | 106* | -2 | 26*
CCOc1c(OC(C)=O)ccc(/C=C2\N=C(SCC)SC2=O)c1[N+](=O)[O-] | 0 | 0 | 89* | -3 | 10 | 14* | 72*
CCOc1ccc2nc(NC(=O)Nc3ccccc3)sc2c1 | 0 | 7 | 90* | 2 | -20 | 35* | 74*
